According to ChEMBL document CHEMBL3352737, “Discovery of potent and selective spiroindolinone MDM2 inhibitor, RO8994, for cancer therapy” (Bioorg Med Chem, 2014):
pIC50: −log10 of the molar value.

How the values were obtained:
RKO = assay: Antiproliferative activity against wild-type p53 expressing human RKO cells assessed as inhibition of cell proliferation by MTT assay; assay type: functional, cell-based
MDA-MB-435 = assay: Antiproliferative activity against p53 mutant expressing human MDA-MB-435 cells assessed as inhibition of cell proliferation by MTT assay; assay type: functional, cell-based
SW480 = assay: Antiproliferative activity against p53 mutant expressing human SW480 cells assessed as inhibition of cell proliferation by MTT assay; assay type: functional, cell-based
[1] = Antiproliferative activity against wild-type p53 expressing human HCT116 cells assessed as inhibition of cell proliferation by MTT assay; assay type: functional, cell-based; conditions: HCT-116
[2] = biological target: T1, Tumour suppressor p53/oncoprotein Mdm2 (Homo sapiens, UniProt Q00987); assay: Inhibition of p53-MDM2 (unknown origin) interaction using 0.2% BSA buffer after 1 hr by HTRF assay; assay type: protein assay
[3] = biological target: T1, Tumour suppressor p53/oncoprotein Mdm2; assay: Inhibition of p53-MDM2 (unknown origin) interaction using 0.02% BSA buffer after 1 hr by HTRF assay; assay type: protein assay
[4] = Oral bioavailability in C57 mouse at 25 mg/kg; assay type: ADME, organism-based; conditions: in vivo
In short: (§1)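 Male C57 mice received a single dose, given orally or intravenously in separate arms. Plasma pharmacokinetic parameters were derived from the resulting concentration–time data and reported as means.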

[5] = Total plasma clearance in C57 mouse at 5 mg/kg, iv; assay type: ADME, organism-based; parameters: dose 5 mg/kg, route intravenous; in short: as §1
[6] = Apparent terminal half life in C57 mouse at 5 mg/kg, iv; assay type: ADME, organism-based; parameters: dose 5 mg/kg, route intravenous; conditions: in vivo, read-out: betat1/2(app) (converted); in short: as §1
[7] = Cmax in C57 mouse at 25 mg/kg, po; assay type: ADME, organism-based; parameters: dose 25 mg/kg, route oral; conditions: in vivo; in short: as §1
[8] = Oral bioavailability in C57 mouse at 50 mg/kg; assay type: ADME, organism-based; conditions: in vivo; in short: as §1
[9] = Cmax in C57 mouse at 50 mg/kg, po; assay type: ADME, organism-based; parameters: dose 50 mg/kg, route oral; conditions: in vivo; in short: as §1

T1 sequence (P04637 whole entry): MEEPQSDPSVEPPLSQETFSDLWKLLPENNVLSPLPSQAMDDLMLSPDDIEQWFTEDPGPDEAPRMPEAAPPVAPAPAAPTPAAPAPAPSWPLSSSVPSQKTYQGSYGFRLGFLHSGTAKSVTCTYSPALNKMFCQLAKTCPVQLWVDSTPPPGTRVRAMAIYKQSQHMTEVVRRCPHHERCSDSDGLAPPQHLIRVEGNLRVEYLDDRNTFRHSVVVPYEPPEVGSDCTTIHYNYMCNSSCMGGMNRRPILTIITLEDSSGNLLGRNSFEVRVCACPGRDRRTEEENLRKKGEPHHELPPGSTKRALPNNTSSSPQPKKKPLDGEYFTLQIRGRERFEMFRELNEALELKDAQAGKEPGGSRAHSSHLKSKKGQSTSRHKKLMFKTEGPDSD
T1 sequence (Q00987 whole entry): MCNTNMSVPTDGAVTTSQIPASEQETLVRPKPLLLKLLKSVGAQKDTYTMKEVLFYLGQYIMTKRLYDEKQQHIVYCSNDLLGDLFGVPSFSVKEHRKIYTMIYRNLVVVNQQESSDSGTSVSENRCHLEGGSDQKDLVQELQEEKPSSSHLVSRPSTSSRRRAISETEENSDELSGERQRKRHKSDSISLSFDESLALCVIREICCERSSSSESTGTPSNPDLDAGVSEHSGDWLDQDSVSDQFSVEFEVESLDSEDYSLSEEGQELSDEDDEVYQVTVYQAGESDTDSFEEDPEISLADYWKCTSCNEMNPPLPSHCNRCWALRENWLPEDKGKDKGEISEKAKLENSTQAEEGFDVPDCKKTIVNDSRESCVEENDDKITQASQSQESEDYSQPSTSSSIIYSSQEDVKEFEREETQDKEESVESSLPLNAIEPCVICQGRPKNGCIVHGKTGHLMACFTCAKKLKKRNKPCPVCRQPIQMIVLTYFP

SMILES: COc1cc(NC(=O)[C@@H]2N[C@@H](CC(C)(C)C)[C@@]3(C(=O)Nc4cc(Cl)ccc43)[C@H]2c2cccc(Cl)c2F)ccc1C(=O)O
- pIC50 (RKO): 6.62
- pIC50 (MDA-MB-435): 4.94
- pIC50 (SW480): 4.84
- pIC50 [1]: 7.30

SMILES: COc1cc(NC(=O)[C@H]2N[C@H](CC(C)(C)C)[C@]3(C(=O)Nc4cc(Cl)ccc43)[C@@H]2c2cccc(Cl)c2F)ccc1C(=O)O
- pIC50 [2]: 5.43
- pIC50 [3]: 5.51

SMILES: COc1cc(C(=O)O)ccc1NC(=O)[C@@H]1N[C@@H](CC(C)(C)C)[C@@]2(C(=O)Nc3cc(Cl)ccc32)[C@H]1c1cccc(Cl)c1F
- pIC50 (RKO): 7.70
- pIC50 (MDA-MB-435): 4.92
- bioavailability [4]: 21%
- clearance [5]: 34.6 mL/min/kg
- half-life [6]: 666 min
- Cmax [7]: 800 ng/mL
- pIC50 (SW480): 5.01
- pIC50 [1]: 8.00

SMILES: CC(C)(C)C[C@@H]1N[C@@H](C(=O)Nc2ccc(C(N)=O)cc2)[C@H](c2cccc(Cl)c2F)[C@]12C(=O)Nc1cc(Cl)ccc12
- pIC50 (RKO): 6.82
- bioavailability [8]: 63%
- Cmax [9]: 8300 ng/mL
- pIC50 (MDA-MB-435): 4.94
- clearance [5]: 3.5 mL/min/kg
- half-life [6]: 624 min
- pIC50 [2]: 8.30
- pIC50 (SW480): 4.84
- pIC50 [3]: 8.30
- pIC50 [1]: 7.15

SMILES: COc1cc(NC(=O)[C@@H]2N[C@@H](CC(C)(C)C)[C@@]3(C(=O)Nc4cc(Cl)ccc43)[C@H]2c2cccc(Cl)c2F)ccc1C(N)=O
- pIC50 (RKO): 7.05
- pIC50 (MDA-MB-435): 5.16
- pIC50 (SW480): 5.40
- pIC50 [1]: 7.10

SMILES: CC(C)(C)C[C@@H]1N[C@@H](C(=O)Nc2ccc(C(N)=O)cc2F)[C@H](c2cccc(Cl)c2F)[C@]12C(=O)Nc1cc(Cl)ccc12
- pIC50 (RKO): 6.66
- bioavailability [8]: 75%
- Cmax [9]: 13100 ng/mL
- pIC50 (MDA-MB-435): 5.00
- clearance [5]: 3.4 mL/min/kg
- half-life [6]: 918 min
- pIC50 [2]: 8.15
- pIC50 (SW480): 5.15
- pIC50 [3]: 8.15
- pIC50 [1]: 6.92

SMILES: CC(C)(C)C[C@@H]1N[C@@H](C(=O)Nc2ccc(OCCO)cc2)[C@H](c2cccc(Cl)c2F)[C@]12C(=O)Nc1cc(Cl)ccc12
- pIC50 (RKO): 6.55
- pIC50 (MDA-MB-435): 4.97
- pIC50 [2]: 8.10
- pIC50 (SW480): 4.95
- pIC50 [1]: 6.74

SMILES: COc1cc(OCCO)ccc1NC(=O)[C@@H]1N[C@@H](CC(C)(C)C)[C@@]2(C(=O)Nc3cc(Cl)ccc32)[C@H]1c1cccc(Cl)c1F
- pIC50 (RKO): 7.80
- pIC50 (MDA-MB-435): 5.02
- bioavailability [4]: 55%
- clearance [5]: 6.7 mL/min/kg
- half-life [6]: 396 min
- Cmax [7]: 4300 ng/mL
- pIC50 (SW480): 5.35
- pIC50 [1]: 8.10

SMILES: COc1cc(C(N)=O)ccc1NC(=O)[C@@H]1N[C@@H](CC(C)(C)C)[C@@]2(C(=O)Nc3cc(Cl)cc(F)c32)[C@H]1c1cccc(Cl)c1F
- pIC50 (RKO): 7.10
- pIC50 (MDA-MB-435): 4.92
- pIC50 [2]: 8.22
- pIC50 (SW480): 4.98
- pIC50 [1]: 6.92

SMILES: CC(C)(C)C[C@@H]1N[C@@H](C(=O)Nc2ccc(C(N)=O)cc2)[C@H](c2cccc(Cl)c2F)[C@]12C(=O)Nc1cc(Cl)c(F)cc12
- pIC50 (RKO): 6.37
- bioavailability [8]: 45%
- Cmax [9]: 8700 ng/mL
- pIC50 (MDA-MB-435): 4.96
- clearance [5]: 2.6 mL/min/kg
- half-life [6]: 528 min
- pIC50 (SW480): 4.82
- pIC50 [1]: 6.74

SMILES: CC(=O)N1CCCC([C@]2(Cc3cccc(Cl)c3)C(=O)Nc3cc(Cl)ccc32)C1 (stereo partly specified)
- pIC50 [2]: 5.41

SMILES: COc1cc(C(N)=O)ccc1NC(=O)[C@@H]1N[C@@H](CC(C)(C)C)[C@@]2(C(=O)Nc3c2ccc(Cl)c3F)[C@H]1c1cccc(Cl)c1F (racemic)
- pIC50 (RKO): 5.97
- pIC50 (MDA-MB-435): 5.03
- pIC50 [2]: 7.74
- pIC50 (SW480): 5.12
- pIC50 [3]: 7.82
- pIC50 [1]: 6.17
